Rows were chosen to be rich in hits. Some 3.5% of all compounds tested hit in one or more screens of this group.
MrgX1 PAM – allosterically activates human MrgX1 receptor signaling; MrgX1-HEK293, Fluo-4 calcium flux, FDSS; active compounds read high; B-score at 10 µM; 310,000 compounds, 0.63% hits;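 active means plate-corrected calcium response at least 3 library SD above typical, normal starting fluorescence, not activating the receptor alone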;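 further: compound read alongside a low EC10 to EC30 dose of BAM8-22 agonist; peak minus trough fluorescence over baseline measured at the second addition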
Target sequence (Q96LB2 whole entry, looked up): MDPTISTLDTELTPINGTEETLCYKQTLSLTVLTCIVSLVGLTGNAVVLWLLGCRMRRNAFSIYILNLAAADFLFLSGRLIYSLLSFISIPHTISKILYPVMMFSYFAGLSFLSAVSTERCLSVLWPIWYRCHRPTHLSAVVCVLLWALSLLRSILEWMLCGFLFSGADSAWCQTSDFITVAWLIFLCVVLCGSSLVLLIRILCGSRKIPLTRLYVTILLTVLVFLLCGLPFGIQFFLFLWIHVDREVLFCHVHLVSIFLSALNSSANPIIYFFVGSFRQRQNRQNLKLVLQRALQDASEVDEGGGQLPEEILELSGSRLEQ
RGS4 block – human RGS4 inhibition; AID 463165; HEK293 M3R/RGS4 inducible, Fluo-4 calcium flux; active compounds read high; triggered by carbachol at its EC20; B-score at 10 µM; 310,000 compounds, 0.45% hits; P49798;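 active means B-score, a plate-corrected calcium signal, over three deviations above library mean, with baseline fluorescence within five deviations of library mean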;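 further: RGS4 expression induced by doxycycline in cells with stable M3 receptor; B-score is computed from the integrated fluorescence ratio over baseline after carbachol; higher B-score means a larger calcium signal and so more RGS4 inhibition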
Target sequence (P49798 whole entry, looked up): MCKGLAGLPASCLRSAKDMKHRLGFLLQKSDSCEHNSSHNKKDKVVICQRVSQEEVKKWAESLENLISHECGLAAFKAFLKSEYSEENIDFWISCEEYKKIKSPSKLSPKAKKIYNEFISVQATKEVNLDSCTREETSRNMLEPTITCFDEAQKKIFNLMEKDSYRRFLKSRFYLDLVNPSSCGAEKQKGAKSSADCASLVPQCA
RGS4 act – RGS4 potentiation or activation | B-score at 10 µM | HEK293 M3R/inducible RGS4, carbachol calcium flux Fluo4; active compounds read low | 310,000 compounds, 0.92% hits;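 active means B-score of the integrated calcium signal more than 4 SD below the library mean, with starting fluorescence not abnormally high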;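 further: negative B-score means reduced calcium response which marks RGS4 activation or potentiation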
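Also added: carbachol at ECmax as muscarinic agonist stimulus; Assay system: HEK293 cells with stable M3R and inducible RGS4; Timing: overnight RGS4 induction, 30 min dye load 37 °C, 20 min compound RT; Measured by: Fluo4-AM (2 µM) calcium-flux fluorescence, kinetic read.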
MrgX1 agonist – human MrgX1 receptor agonism, primary screen. Q96LB2. MrgX1-HEK293 cells, Fluo-4 calcium fluorescence, agonist mode; active compounds read high. B-score at 10 µM. 310,000 compounds, 0.44% hits. AID 588627;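 active means calcium response B-score plate-corrected fluorescence ratio at least 3 library SD, with starting fluorescence B-score inside 5 SD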
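Assay system: stable human MrgX1 HEK293 cell line. Quantity: 15,000 cells per well. Schedule: cells plated overnight, dye loaded 0.5 h 37 °C, 0.5 h room temperature. Detection: Fluo-4 NW calcium-flux fluorescence, kinetic read. Read-out basis: peak-minus-minimum fluorescence over baseline, converted to B scores. Control set: positive and negative control wells on each plate.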
MrgX1 antagonist – human MrgX1 receptor antagonism, primary screen | MRGX1-HEK293 calcium flux, Fluo-4, BAM8-22 antagonism; active compounds read low | AID 588676 | B-score at 10 µM | 310,000 compounds, 1.3% hits | Q96LB2;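 active means calcium-response B-score plate-corrected more than 3 library SD below zero, starting fluorescence within 5 deviations, no agonist response on first addition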;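 further: peak minus trough fluorescence over baseline after final BAM8-22 challenge near maximal dose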
The depositor's hits bear a star; i = inactive; / = no result given; ! = repeats disagree.

SMILES | MrgX1 PAM | RGS4 block | RGS4 act | MrgX1 agonist | MrgX1 antagonist
O=C(O)CCCN1C(=O)/C(=C\c2ccco2)SC1=S | / | i | i | / | /
N/C(=N\OC(=O)c1cccs1)C1(c2ccc(Cl)cc2Cl)CC1 | 14* | i | i | i | i
O=C(C[n+]1cc(-c2ccc(F)cc2)n2c1CCC2)N1c2ccccc2Sc2ccccc21 | i | i | -9.7* | i | i
O=C(O)CC(c1ccc(Cl)cc1)N1C(=O)CCC1=O (centres undefined) | i | i | i | i | i
Cc1cc(C)nc(/N=C(\N)Nc2ccc([N+](=O)[O-])cc2)n1 | i | i | i | i | i
CCc1ccc(-c2cc(C(=O)N3N=C(C(F)F)CC3(O)C(F)F)c3ccccc3n2)cc1 (centres undefined) | i | i | -7.2* | i | i
NC(=O)CC1NC(=O)c2ccccc21 (centres undefined) | i | i | i | i | i
COCCn1c(=NC(=O)/C=C/c2ccccc2)sc2cc(NC(C)=O)ccc21 | i | i | i | i | -4.9*
CCN(CC)CCn1c2c(c(SCC(=O)Nc3ccc4c(c3)OCCO4)nc1=O)CCCC2 | i | i | i | i | i
C=CCOc1ccc(/C=C2\SC(=S)N(C(C(=O)O)c3ccccc3)C2=O)cc1 (centres undefined) | / | i | -9.3* | / | /
Cc1cccc([C@@H]2[C@@H]3C(=O)N(Cc4ccccc4)C(=O)[C@@H]3[C@]3(Cc4ccc(Cl)cc4)C(=O)N(c4ccccc4)C(=O)N23)c1 | i | i | i | i | -6.6*
CCCCCCCCCC(=O)N/N=C(\C)c1cccnc1 | i | i | i | i | i
CCCn1c(=O)c(C(=O)NCCc2ccc(OC)cc2)c(O)c2ccccc21 | 7* | i | i | i | i
Cc1cc(Cl)ccc1Oc1ncnc2oc(-c3ccccc3)cc12 | 12* | i | i | i | i
O=S(=O)(c1ccc(F)cc1)n1ccc(-c2cccc(OCc3ccc(Cl)cc3Cl)c2)n1 | i | i | i | i | -8.1*
CC(=O)n1cc(N(C(=O)CCl)c2ccc(C)cc2)c2ccccc21 | i | i | -7.2* | i | i
CC(C(=O)Nc1sc2c(c1C(=O)NCc1ccco1)CCCC2)N1C(=O)c2ccccc2C1=O (centres undefined) | i | i | i | i | i
Cc1noc(NS(=O)(=O)c2ccc(N/C=C\C(=O)c3cccs3)cc2)c1C | i | i | i | i | i
CCc1ccc2oc(C(=O)NCC(c3ccc(OC)cc3)N3CCCCC3)c(C)c2c1 (centres undefined) | i | i | -8.1* | i | i
C=C(C)Cn1c(-c2cccc([N+](=O)[O-])c2)n[nH]c1=S | i | i | i | i | -4.8*
COc1ccc2nc(NC(=O)CSc3n[nH]c(N)n3)sc2c1 | i | i | i | i | i
CCn1c(C)nc2cc(C(=O)NNC(=O)Nc3ccc(Cl)cc3)ccc21 | i | i | i | i | i
Cc1ccccc1-n1nc2c(c1NC(=O)C(C)(C)C)CS(=O)(=O)C2 | i | i | i | i | i
COCCN(C(=O)c1ccco1)c1nnc(-c2ccc(OC)c(OC)c2)s1 | i | i | i | i | i
O=C(CN1C(=O)S/C(=C\c2cc(Cl)c(O)c(Cl)c2)C1=O)Nc1ccccc1 | i | i | i | 27* | i
SMILES | MrgX1 PAM | RGS4 block | RGS4 act | MrgX1 agonist | MrgX1 antagonist
CCOCCCNc1nc(C)nc2c1nnn2Cc1c(F)cccc1Cl | i | i | i | i | i
CCOC(=O)c1ccc(N=c2sc(C(=O)OC)cc(=O)n2CCCN2CCOCC2)cc1 | i | i | i | i | i
Cc1ccc(/C=C2/C(=N)N3N=C(CC(=O)N4CCCC4)SC3=NC2=O)cc1 | i | i | i | i | i
CCOc1ccc(CCNC(=O)C2CSC3(C)CCC(=O)N23)cc1OCC (centres undefined) | i | i | i | i | i
CCN(c1ccccc1)S(=O)(=O)c1ccc(C(=O)N(C)CCc2ccc(OC)c(OC)c2)cc1 | i | i | i | i | i
CCCn1cnc2c(=S)nc(N)[nH]c21 | i | i | i | i | i
CCOc1ccc(C2C=C(c3ccc(C)cc3)Nc3ncnn32)cc1 (centres undefined) | i | i | i | 30* | i
COc1ccc(N(CC(=O)NCCSCc2ccccc2C)S(=O)(=O)c2ccccc2)cc1 | i | i | -7.8* | i | i
Cc1coc2c(C)c3oc(=O)c(CCC(=O)NCCN4CCOCC4)c(C)c3cc12 | i | i | -7* | i | i
CC1CCCCN1C(=O)CSc1nc(C2CC2)nc2c1cnn2-c1ccccc1 (centres undefined) | i | i | -7* | i | i
O=C(c1ccco1)N(CCC(c1ccccc1)c1ccco1)Cc1ccco1 (centres undefined) | i | i | i | i | -6.4*
CCOc1ccc(NC(=O)CN(C)C(=O)CCNC(=O)c2ccc(Br)cc2)cc1OCC | i | i | i | i | i
CCN(CC)S(=O)(=O)c1ccc2oc(C(=O)O)c(C)c2c1 | i | i | i | i | i
C/C(=N\NC(=O)c1cc(-c2cccc(OC(C)C)c2)nc2ccccc12)c1cccnc1 | i | i | -9* | i | i
Cc1ccc(O)c(N=Cc2cc(Cc3ccccc3)cc([N+](=O)[O-])c2O)c1 | / | i | -7.2* | / | /
CCN1C(=O)/C(=C\c2ccc(-c3cccc(C(=O)OC)c3)o2)SC1=Nc1ccc(C(=O)O)cc1 | i | i | i | i | -6.5*
COCc1ccc(C(=O)N(C)CC2CCCN(CCc3ccc(Cl)cc3)C2)o1 (centres undefined) | i | i | i | i | i
O=C(/C=C/c1ccco1)Nc1ccc2c(c1)OCCO2 | i | i | i | i | i
COc1ccccc1CNC(c1ccccc1)c1ccccc1 | i | i | i | i | i
C/C(=N\OCC(=O)Nc1ccccc1C(=O)O)c1cccs1 | i | i | i | i | i
COc1cccc(C(=O)Nc2nc(-c3ccncc3)cs2)c1 | i | i | i | i | i
CSc1nc(NCC(C)C)c2c3c(sc2n1)CN(C)CC3 | i | i | -7.4* | i | i
CN1C2CC(OC(=O)C(CO)c3ccccc3)CC1C1OC12 (centres undefined) | i | i | -7.9*! | i | i
CCS(=O)(=O)N1CCC(NC(=O)C2CCCCC2)CC1 | i | i | i | i | i
Cc1onc(-c2ccccc2)c1C(=O)Nc1ncc([N+](=O)[O-])s1 | i | i | i | i | -4.5*
COC(=O)CNC(=O)Cn1nc(C)c([N+](=O)[O-])c1C | 12* | i | i | i | i
FC(F)(F)c1cccc(NC(=S)Nc2ccc(Cl)c(Cl)c2)c1 | i | i | i | i | -8.4*
O=S(=O)(c1cc(Cl)ccc1Cl)N1CC2CCCN2c2ccc(C(F)(F)F)cc21 (centres undefined) | i | i | -7.1* | i | i
